Assays:
[1] = system: Pectobacterium carotovorum; experiment: Bactericidal activity against Erwinia carotovora CECT 225 at 0.2 mg/disk after 24 hrs by paper disk-agar diffusion method; assay type: functional
In short: (§1)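 Each bacterial strain was taken from a 24-h culture on solid medium, reactivated in Nutrient Broth, and grown a further 24 h at 28 or 37 °C depending on the strain. 1 mL of suspension was mixed with 15 mL Plate Count Agar. Four 0.5 cm paper disks (0.2 mg/disk) were placed on the set agar. Controls were vehicle-only disks and tetracycline. Plates were incubated 24 h, dark, 28 or 37 °C. The inhibition zone was read in mm as the mean ± SE of three independent experiments.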

Salmonella typhi = experiment: Bactericidal activity against Salmonella typhi CECT 409 at 0.2 mg/disk after 24 hrs by paper disk-agar diffusion method; assay type: functional, Salmonella enterica subsp. enterica serovar Typhi
In short: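 Paper disk-agar diffusion, run in triplicate. 24-h culture reactivated in nutrient broth and grown a further 24 h at 28 or 37 °C by species. 1 mL suspension mixed into 15 mL plate count agar. Four 0.5 cm disks placed per plate, incubated 24 h in the dark. Inhibition zone (mm) reported as mean ± SE of three independent experiments; vehicle disks as negative control.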

Escherichia coli [2] = experiment: Bactericidal activity against Escherichia coli CECT 405 at 0.2 mg/disk after 24 hrs by paper disk-agar diffusion method relative to control; assay type: functional
Escherichia coli [3] = experiment: Bactericidal activity against Escherichia coli CECT 100 at 0.2 mg/disk after 24 hrs by paper disk-agar diffusion method; assay type: functional; in short: as §1
Enterococcus faecalis [4] = experiment: Bactericidal activity against Enterococcus faecalis CECT 481 at 0.2 mg/disk after 24 hrs by paper disk-agar diffusion method; assay type: functional; in short: as §1
Staphylococcus aureus [5] = experiment: Bactericidal activity against Staphylococcus aureus CECT 86 at 0.2 mg/disk after 24 hrs by paper disk-agar diffusion method; assay type: functional; in short: as §1
Aspergillus parasiticus [6] = experiment: Fungicidal activity against Aspergillus parasiticus CECT 2681 at 0.2 mg/disk after 72 hrs by paper disk-agar diffusion method; assay type: functional
In short: (§2)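 Fungi were grown on potato dextrose agar (PDA) for 7 days at 28 °C. Conidia were suspended to ~10⁶/mL in 0.05% Tween 80 in sterile water, and 1 mL was mixed into 15 mL PDA. Four 0.5 cm paper disks (0.2 mg/disk) were placed on the set agar. Controls were vehicle-only disks and benomyl at species-dependent doses. The inhibition zone was read in mm at 72 h as the mean ± SE of three independent experiments.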

Trichoderma viride [7] = experiment: Fungicidal activity against Trichoderma viride CECT 2423 at 0.2 mg/disk after 72 hrs by paper disk-agar diffusion method; assay type: functional; in short: as §2
[8] = system: Phytophthora citrophthora; experiment: Fungicidal activity against Phytophthora citrophthora CECT 2353 at 0.2 mg/disk after 72 hrs by paper disk-agar diffusion method; assay type: functional; in short: as §2
Escherichia coli [9] = experiment: Bactericidal activity against Escherichia coli CECT 405 at 0.2 mg/disk after 24 hrs by paper disk-agar diffusion method; assay type: functional; in short: as §1
Fusarium culmorum [10] = experiment: Fungicidal activity against Fusarium culmorum CCM 172 at 0.2 mg/disk after 72 hrs by paper disk-agar diffusion method; assay type: functional; in short: as §2
Bacillus cereus [11] = experiment: Bactericidal activity against Bacillus cereus CECT 148 at 0.2 mg/disk after 24 hrs by paper disk-agar diffusion method; assay type: functional; in short: as §1
Geotrichum candidum = experiment: Fungicidal activity against Geotrichum candidum CCM 245 at 0.2 mg/disk after 72 hrs by paper disk-agar diffusion method; assay type: functional; in short: as §2
Staphylococcus aureus [12] = experiment: Bactericidal activity against Staphylococcus aureus CECT 86 at 0.2 mg/disk after 24 hrs by paper disk-agar diffusion method relative to control; assay type: functional
Escherichia coli [13] = experiment: Bactericidal activity against Escherichia coli CECT 100 at 0.2 mg/disk after 24 hrs by paper disk-agar diffusion method relative to control; assay type: functional
[14] = system: Phytophthora citrophthora; experiment: Fungicidal activity against Phytophthora citrophthora CECT 2353 at 1.5 ug/disk after 72 hrs by paper disk-agar diffusion method; assay type: functional; settings: CECT 2353, 72 h, read-out: IZ
In short: (§3)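 Fungi grown on potato dextrose agar for 7 days at 28 °C. Conidia suspended to about 10⁶/mL in 0.05% Tween 80 in sterile water. 1 mL suspension added to 15 mL PDA; four impregnated 0.5 cm disks placed after setting. Inhibition zone measured at 72 h; mean ± SE of three independent experiments. Vehicle disks as negative control; benomyl dose set per fungal species.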

Aspergillus parasiticus [15] = experiment: Fungicidal activity against Aspergillus parasiticus CECT 2681 at 1 ug/disk after 72 hrs by paper disk-agar diffusion method; assay type: functional; settings: CECT 2681, 72 h, read-out: IZ; in short: as §3
Fusarium culmorum [16] = experiment: Fungicidal activity against Fusarium culmorum CCM 172 at 10 ug/disk after 72 hrs by paper disk-agar diffusion method; assay type: functional; settings: CCM 172, 72 h, read-out: IZ; in short: as §3
Trichoderma viride [17] = experiment: Fungicidal activity against Trichoderma viride CECT 2423 at 1 ug/disk after 72 hrs by paper disk-agar diffusion method; assay type: functional; settings: CECT 2423, 72 h, read-out: IZ; in short: as §3
Bacillus cereus [18] = experiment: Bactericidal activity against Bacillus cereus CECT 148 at 0.2 mg/disk after 24 hrs by paper disk-agar diffusion method relative to control; assay type: functional
Enterococcus faecalis [19] = experiment: Bactericidal activity against Enterococcus faecalis CECT 481 at 0.2 mg/disk after 24 hrs by paper disk-agar diffusion method relative to control; assay type: functional
[20] = system: Pectobacterium carotovorum; experiment: Bactericidal activity against Erwinia carotovora CECT 225 at 0.2 mg/disk after 24 hrs by paper disk-agar diffusion method relative to control; assay type: functional

| SMILES | inhibition zone (IZ) [1] [mm] | inhibition zone (IZ) (Salmonella typhi) [mm] | inhibition zone (IZ) (Escherichia coli [3]) [mm] | inhibition zone (IZ) (Enterococcus faecalis [4]) [mm] | inhibition zone (IZ) (Staphylococcus aureus [5]) [mm] | inhibition zone (IZ) (Aspergillus parasiticus [6]) [mm] | inhibition zone (IZ) (Trichoderma viride [7]) [mm] | inhibition zone (IZ) [8] [mm] | inhibition zone (IZ) (Escherichia coli [9]) [mm] | inhibition zone (IZ) (Fusarium culmorum [10]) [mm] | inhibition zone (IZ) (Bacillus cereus [11]) [mm] | inhibition zone (IZ) (Geotrichum candidum) [mm] | Activity (Escherichia coli [13]) [%] | other results |
| --- | --- | --- | --- | --- | --- | --- | --- | --- | --- | --- | --- | --- | --- | --- |
| COc1ccc(NC(=O)OCCCCCC2c3cc(OC)c(OC)cc3CCN2C)cc1 (stereo not given) | 9.67 | 11.33 | 11.67 | 14.67 | 13.67 | 0 | 6.17 | 0 | 13.33 | 0 | 10.33 | 6.67 |  | Activity (Escherichia coli [2]): 52%; Activity (Staphylococcus aureus [12]): 51% |
| COc1cc2c(cc1OC)C(CCCCCOC(=O)Nc1ccccc1)N(C)CC2 (stereo not given) | 10.67 | 12 | 15.17 | 14.17 | 15 | 0 | 5.75 | 0 | 12.33 | 7 | 12.67 | 6.25 | 59 |  |
| CCCCNC(=O)n1c(NC(=O)OC)nc2ccccc21 [BENOMYL] |  |  |  |  |  |  |  |  |  |  |  | 0 |  | zone of inhibition at 1.5 µg/disc [14]: 24.5 mm; zone of inhibition at 1 µg/disc (Aspergillus parasiticus [15]): 18 mm; zone of inhibition at 10 µg/disc (Fusarium culmorum [16]): 18 mm; zone of inhibition at 1 µg/disc (Trichoderma viride [17]): 22 mm |
| COc1cc2c(cc1OC)C(CCCCCOC(=O)CCc1ccc(F)cc1)N(C)CC2 (stereo not given) | 11.67 | 9.17 | 11.83 | 9.33 | 10.33 | 0 | 8.33 | 6 | 8.83 | 7.67 | 11.33 | 8.33 | 46 | Activity (Bacillus cereus [18]): 49% |
| COc1cc2c(cc1OC)C(CCCCCOC(=O)Nc1ccc(F)cc1)N(C)CC2 (stereo not given) | 22.33 | 14.67 | 12.33 | 20 | 14 |  |  |  | 12 |  | 14.33 |  |  | Activity (Enterococcus faecalis [19]): 64%; Activity [20]: 64% |

Reference: ChEMBL document CHEMBL2385053, “Novel isoquinoline derivatives as antimicrobial agents” (2013)
